The text below walks through data of ChEMBL document CHEMBL2157980, “Discovery of SCH 900229, a Potent Presenilin 1 Selective γ-Secretase Inhibitor for the Treatment of Alzheimer's Disease” (ACS Med Chem Lett, 2012).

The target of test [1] is T1, Presenilin-1 (Homo sapiens, UniProt P49768). Put plainly: Inhibition of PS1 gamma-secretase assessed as reduction of amyloid beta-40 production by membrane based assay. In outline: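 Aβ40 production was measured in a membrane-based assay. IC50 was the average of at least two measurements, with standard deviation 20%.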
Test [2] deals with Mus musculus. Put plainly: Antialzheimer activity in B6C3F1 mouse assessed as reduction of amyloid beta-40 level in cortex at 10 mg/kg, po after 3 hrs. It counts as functional. Set-up: scale not given: the % may be the effect or the level left. In outline: (§1)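 B6C3F1 mice were dosed orally at 10 or 30 mg/kg. Aβ40 in plasma and cortex was measured 3 h after dosing and expressed as % change, with lowering shown as negative.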

The subject of test [3] is Mus musculus. Put plainly: Antialzheimer activity in B6C3F1 mouse assessed as reduction of amyloid beta-40 level in plasma at 10 mg/kg, po after 3 hrs. It counts as functional. Also on record: scale not given: the % may be the effect or the level left. A digest of the protocol:
as §1

The next test addresses Presenilin-2 (Homo sapiens, UniProt P49810). Put plainly: Inhibition of PS2 gamma-secretase expressed in HEK cells harboring Awe-Lon gene assessed as reduction of amyloid beta-42 production. It counts as cell-based, HEK293.
Test [4] addresses T1, Presenilin-1. Put plainly: Inhibition of PS1 gamma-secretase expressed in HEK cells harboring Awe-Lon gene assessed as reduction of amyloid beta-40 production. It counts as cell-based, HEK293. A digest of the protocol: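 Cell-based Aβ40 production assay in HEK293 cells carrying APP Awe-Lon. IC50 was the average of at least two determinations, with standard deviation 20%.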

Test [5] in a line: Selectivity ratio of IC50 for PS2 gamma-secretase to IC50 for PS1 gamma-secretase. In outline:
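Inhibitors were tested against reconstituted γ-secretase complexes containing PS1 or PS2. The result is expressed as the PS2/PS1 ratio of IC50 values.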

Test [6] concerns Mus musculus. Put plainly: Antialzheimer activity in B6C3F1 mouse assessed as reduction of amyloid beta-40 level in plasma at 30 mg/kg, po after 3 hrs. Type of test: functional. Also on record: scale not given: the % may be the effect or the level left. A digest of the protocol: as §1
Test [7] has as its system Mus musculus. Put plainly: Antialzheimer activity in B6C3F1 mouse assessed as reduction of amyloid beta-40 level in cortex at 30 mg/kg, po after 3 hrs. Set-up: scale not given: the % may be the effect or the level left. It counts as functional. A digest of the protocol:
as §1

Each structure is given as a SMILES string.

Chain of Presenilin-2 (P49810 1-297 limits assumed): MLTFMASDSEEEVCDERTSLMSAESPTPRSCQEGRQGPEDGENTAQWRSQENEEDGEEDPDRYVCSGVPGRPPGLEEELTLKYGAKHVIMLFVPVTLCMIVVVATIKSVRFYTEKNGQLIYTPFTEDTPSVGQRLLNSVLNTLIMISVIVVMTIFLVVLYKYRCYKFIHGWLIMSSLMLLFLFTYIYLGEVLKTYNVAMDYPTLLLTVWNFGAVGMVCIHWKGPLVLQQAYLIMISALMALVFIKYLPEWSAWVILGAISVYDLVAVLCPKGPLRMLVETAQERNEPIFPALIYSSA
Chain of Presenilin-2 (P49810 298-448 limits assumed): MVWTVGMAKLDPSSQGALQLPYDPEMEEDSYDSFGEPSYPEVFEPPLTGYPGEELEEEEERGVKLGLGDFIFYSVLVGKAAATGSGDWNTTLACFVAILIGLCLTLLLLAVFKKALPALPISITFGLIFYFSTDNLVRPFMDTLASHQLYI

The IC50 is the midpoint of a concentration-inhibition curve. As for `CC(C)S(=O)(=O)CC[C@@H]1OCC[C@@]2(S(=O)(=O)c3ccc(Cl)cc3)c3c(F)ccc(F)c3OC[C@@H]12`, the IC50 at Presenilin-1 [1] amounted to 6 nM; at Presenilin-2 it was 3 nM; on Presenilin-1 [4] it was 8 nM. The values for the Activity in the test with Mus musculus [2] and in the test with Mus musculus [3] were 58% and 2%, respectively.

Consider `O=S(=O)(c1ccc(Cl)cc1)[C@]12CCO[C@H](CCO)[C@H]1COc1c(F)ccc(F)c12`, for which the IC50 on Presenilin-1 [1] was 320 nM.

Take `O=S(=O)(c1ccc(Cl)cc1)[C@@]12CCO[C@@H](CCO)[C@@H]1COc1c(F)ccc(F)c12`: the IC50 turned out to be 20 nM on Presenilin-1 [1], 8 nM at Presenilin-2 and 18 nM on Presenilin-1 [4].

For the compound `CNC(=O)OCC[C@@H]1OCC[C@@]2(S(=O)(=O)c3ccc(Cl)cc3)c3c(F)ccc(F)c3OC[C@@H]12` (racemic), in test [5], the Ratio IC50 stood at 3. Besides, the results for the IC50 at Presenilin-1 [1], on Presenilin-2 and at Presenilin-1 [4] were 8 nM, 6 nM and 8 nM, respectively.

Take `CCNC(=O)OCC[C@@H]1OCC[C@@]2(S(=O)(=O)c3ccc(Cl)cc3)c3c(F)ccc(F)c3OC[C@@H]12` (racemic): the figures for the IC50 at Presenilin-1 [1], on Presenilin-2 and on Presenilin-1 [4] were 24 nM, 20 nM and 48 nM, respectively.

As to `CCS(=O)(=O)CC[C@@H]1OCC[C@@]2(S(=O)(=O)c3ccc(Cl)cc3)c3c(F)ccc(F)c3OC[C@@H]12`, the Ratio IC50 in test [5] came out at 26. Besides, the IC50 came out at 3 nM on Presenilin-1 [1], 2 nM on Presenilin-2 and 5 nM on Presenilin-1 [4]. Further, the figures for the Activity with Mus musculus [6] and in the test with Mus musculus [7] were 60% and 79%, respectively.
